Consider two compounds from ChEMBL document CHEMBL4033788, “Novel Ligustrazine-Based Analogs of Piperlongumine Potently Suppress Proliferation and Metastasis of Colorectal Cancer Cells in Vitro and in Vivo” (J Med Chem, 2018).

One data set deals with Mus musculus. In words: Nephrotoxicity in BALB/c nude mouse xenografted with human HCT116 cells at 2.5 to 5 mg/kg, ip administered for 21 consecutive days. The following applies: in vivo. It counts as toxicity, organism-based. The method, boiled down: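 Male BALB/c nude mice (3−5 weeks) inoculated sc with 1 × 10^7 HCT-116 cells; at tumour volume about 75 mm3 randomized (n = 8 per group) and dosed ip daily at 2.5 or 5 mg/kg for 21 consecutive days. Body weights monitored; liver, kidney, lung and heart inspected for size and morphology at sacrifice.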

For data set [1], the system named is HCT-116. Nature of the data set: Inhibition of TGF-beta1-induced decrease in expression levels of E-cadherin protein in human HCT116 cells after 48 hrs by Western blot analysis. The class given is functional, cell-based. The method, boiled down:
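HCT-116 cells treated with or without TGF-β1 (10 ng/mL) for 48 h, with or without test agent. Lysates (20 μg/lane) run on 7.5% SDS-PAGE and transferred to PVDF. Probed for p-Akt (Ser473), Akt, p-GSK-3β (S9), GSK-3β, E-cadherin, MMP-9 and β-actin, detected by ECL. Densitometry relative to β-actin or total protein. Three independent experiments.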
Background: Immunoblotting shows a protein as a band on a membrane.

Data set [2] can be described thus: Acute toxicity in ICR mouse assessed as survival rate at 300 mg/kg, ip administered for 14 days relative to control. It counts as organism-based. The following applies: in vivo.
Data set [3] has as its system HCT-116. In words: Induction of ROS accumulation in human HCT116 cells up to 3 hrs in presence of GSH by DCFH-DA staining-based fluorescence microscopic analysis. The class given is functional, cell-based.
Data set [4] concerns HCT-116. Nature of the data set: Inhibition of TGF-beta1-induced increase in expression levels of snail protein in human HCT116 cells after 48 hrs by Western blot analysis. It counts as functional, cell-based. The method, boiled down: (§1)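 HCT-116 cells (1 × 10^6/well, plated overnight) were exposed to TGF-β1 (10 ng/mL) for 48 h, with or without test compound; vehicle was 0.1% DMSO. Lysates (20 μg/lane) were run on 7.5% SDS-PAGE and blotted to PVDF, with primary antibody overnight at 4 °C and HRP/ECL detection. Band densities were normalised to β-actin across three independent experiments.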

Data set [5] concerns HCT-116. In words: Antiinvasive activity in human HCT116 cells assessed as inhibition of TGF-beta1-induced cell invasion at 50 nM after 48 hrs by crystal violet staining-based assay. It counts as functional. The method, boiled down: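 Transwell invasion. HCT-116 cells (2.5 × 10^5/well) seeded on matrigel-coated chambers, with TGF-β1 (10 ng/mL) and test agents (2, 10, 50 nM) in the lower chamber for 48 h. Invaded cells stained with crystal violet and counted. Three independent experiments.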

The test system of data set [6] is HCT-116. In words: Inhibition of TGF-beta1-induced increase in expression levels of MMP-9 protein in human HCT116 cells at 50 nM after 48 hrs by Western blot analysis. The class given is functional, cell-based. The method, boiled down: as §1
The test system of data set [7] is HCT-116. Nature of the data set: Inhibition of IL-1beta-mediated adhesion of human rhodamine 123-labeled HCT116 cells to HUVEC at 50 nM after 1 hr by fluoresence assay. It counts as functional, cell-based. The method, boiled down:
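HUVEC monolayers pretreated with or without IL-1β (1 ng/mL) for 4 h, then washed. Rhodamine 123-labeled HCT-116 cells added with vehicle or test agent (2, 10, 50 nM) at 37 °C for 1 h. Non-adherent cells washed off; percent adhered cells determined by fluorescence microscopy. Three separate experiments.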

Calls of active or inactive are those of the source. No cut-off for these calls is given here.

With `Cc1nc(C)c(/C=C/C(=O)N2CCC=C(Cl)C2=O)nc1C`, the Activity entry with Mus musculus was “Non-Toxic”. Further, the inhibition entry with HCT-116 [1] and in the data set on HCT-116 [4] was “Dose-dependent effect” each time. Further, in data set [2], the survival at 336 h came out at 10%. Further, in the data set with HCT-116 [3], the outcome was inactive.

Turning to `COc1cc(/C=C/C(=O)N2CCC=CC2=O)cc(OC)c1OC` [PIPLARTINE], the outcome in the data set with HCT-116 [5] was Active. For the same compound, the inhibition result in the data set with HCT-116 [6] and with HCT-116 [7] was “Active” throughout.
